From ChEMBL document CHEMBL2434850, “Synthesis and antibacterial activity of novel modified 5-O-mycaminose 14-membered ketolides” (2013)
≈ marks a conversion by molar mass, not a printed value.

Tests used:
Assay type in all cases: functional
[1] = test system: Staphylococcus epidermidis; assay: Antibacterial activity against methicillin-sensitive Staphylococcus epidermidis 09-9 by broth microdilution method
Summary of the method: (§1)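 Value is the minimum inhibitory concentration (MIC), determined by broth microdilution following CLSI recommendations. Strains ATCC 29213, 15 and 09-06 are methicillin-sensitive S. aureus; ATCC 12228 and 09-9 are methicillin-sensitive S. epidermidis.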

[2] = test system: Staphylococcus epidermidis; assay: Antibacterial activity against methicillin-resistant Staphylococcus epidermidis 09-3 by broth microdilution method
[3] = test system: Staphylococcus epidermidis; assay: Antibacterial activity against methicillin-sensitive Staphylococcus epidermidis ATCC 12228 by broth microdilution method; summary of the method: as §1
Staphylococcus aureus [4] = assay: Antibacterial activity against methicillin-resistant Staphylococcus aureus 09-13 by broth microdilution method
Summary of the method: (§2)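 MIC determined by broth microdilution following CLSI recommendations; strain is a methicillin-resistant S. aureus (MRSA).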

Staphylococcus aureus [5] = assay: Antibacterial activity against methicillin-sensitive Staphylococcus aureus 09-6 by broth microdilution method; summary of the method: as §1
Staphylococcus aureus [6] = assay: Antibacterial activity against methicillin-sensitive Staphylococcus aureus 15 by broth microdilution method; summary of the method: as §1
Staphylococcus aureus [7] = assay: Antibacterial activity against methicillin-resistant Staphylococcus aureus ATCC 33591 by broth microdilution method; summary of the method: as §2
Staphylococcus aureus [8] = assay: Antibacterial activity against methicillin-sensitive Staphylococcus aureus ATCC 29213 by broth microdilution method; summary of the method: as §1

| Structure (SMILES) | MIC [1] [µg/mL] | MIC [2] [µg/mL] | MIC [3] [µg/mL] | MIC (Staphylococcus aureus [4]) [µg/mL] | MIC (Staphylococcus aureus [5]) [µg/mL] | MIC (Staphylococcus aureus [6]) [µg/mL] | MIC (Staphylococcus aureus [7]) [µg/mL] | MIC (Staphylococcus aureus [8]) [µg/mL] |
| --- | --- | --- | --- | --- | --- | --- | --- | --- |
| CCCCCNC(=O)O/N=C1\[C@H](C)C[C@](C)(OC)[C@H](O[C@@H]2O[C@H](C)[C@@H](OC(=O)NCCCCC)[C@H](N(C)C)[C@H]2O)[C@@H](C)C(=O)[C@@H](C)C(=O)O[C@H](CC)[C@@]2(C)OC(=O)O[C@@H]2[C@H]1C | > 64 | > 64 | > 64 | > 64 | > 64 | > 64 | > 64 | > 64 |
| CC[C@H]1OC(=O)[C@H](C)C(=O)[C@H](C)[C@@H](O[C@@H]2O[C@H](C)[C@@H](OC(=O)NC3CCCCC3)[C@H](N(C)C)[C@H]2O)[C@@](C)(OC)C[C@@H](C)/C(=N\OC(=O)NC2CCCCC2)[C@H](C)[C@H]2OC(=O)O[C@@]21C | > 32 | > 32 | 32 (≈ 35.8 µM) | > 32 | > 32 | > 32 | > 32 | 32 (≈ 35.8 µM) |
| CC[C@H]1OC(=O)[C@H](C)C(=O)[C@H](C)[C@@H](O[C@@H]2O[C@H](C)C[C@H](N(C)C)[C@H]2O)[C@](C)(OC)C[C@@H](C)C(=O)[C@H](C)[C@H]2N(CCCCn3cnc(-c4cccnc4)c3)C(=O)O[C@]12C [TELITHROMYCIN] | 0.06 (≈ 0.0739 µM) | 32 (≈ 39.4 µM) | 0.06 (≈ 0.0739 µM) | > 32 | 0.5 (≈ 0.616 µM) | 2 (≈ 2.46 µM) | > 32 | 0.5 (≈ 0.616 µM) |
| CC[C@H]1OC(=O)[C@H](C)C(=O)[C@H](C)[C@@H](O[C@@H]2O[C@H](C)[C@@H](OC(=O)NCCc3ccccc3)[C@H](N(C)C)[C@H]2O)[C@@](C)(OC)C[C@@H](C)/C(=N\OC(=O)NCCc2ccccc2)[C@H](C)[C@H]2OC(=O)O[C@@]21C | > 32 | > 32 | > 32 | > 32 | > 32 | > 32 | > 32 | > 32 |
| CC[C@H]1OC(=O)[C@H](C)C(=O)[C@H](C)[C@@H](O[C@@H]2O[C@H](C)[C@@H](O)[C@H](N(C)C)[C@H]2O)[C@@](C)(OC)C[C@@H](C)/C(=N\O)[C@H](C)[C@H]2OC(=O)O[C@@]21C | 2 (≈ 3.1 µM) | > 64 | 2 (≈ 3.1 µM) | > 64 | 2 (≈ 3.1 µM) | > 64 | > 64 | 2 (≈ 3.1 µM) |
| CC[C@H]1OC(=O)[C@H](C)C(=O)[C@H](C)[C@@H](O[C@@H]2O[C@H](C)[C@@H](OC(=O)Nc3ccc(C(F)(F)F)cc3)[C@H](N(C)C)[C@H]2O)[C@@](C)(OC)C[C@@H](C)/C(=N\O)[C@H](C)[C@H]2OC(=O)O[C@@]21C | > 32 | > 32 | 32 (≈ 38.5 µM) | > 32 | > 32 | > 32 | > 32 | > 32 |
| CC[C@H]1OC(=O)[C@H](C)[C@@H](O[C@H]2C[C@@](C)(OC)[C@@H](O)[C@H](C)O2)[C@H](C)[C@@H](O[C@@H]2O[C@H](C)C[C@H](N(C)C)[C@H]2O)[C@](C)(OC)C[C@@H](C)C(=O)[C@H](C)[C@@H](O)[C@]1(C)O [CLARITHROMYCIN] | 4 (≈ 5.35 µM) | > 64 | 0.06 (≈ 0.0802 µM) | > 64 | 0.06 (≈ 0.0802 µM) | 0.5 (≈ 0.668 µM) | > 64 | 0.06 (≈ 0.0802 µM) |
| CC[C@H]1OC(=O)[C@H](C)C(=O)[C@H](C)[C@@H](O[C@@H]2O[C@H](C)[C@@H](OC(=O)NCCc3ccccc3)[C@H](N(C)C)[C@H]2O)[C@@](C)(OC)C[C@@H](C)/C(=N\O)[C@H](C)[C@H]2OC(=O)O[C@@]21C | 2 (≈ 2.53 µM) | > 32 | 0.5 (≈ 0.631 µM) | > 32 | 1 (≈ 1.26 µM) | 1 (≈ 1.26 µM) | > 32 | 1 (≈ 1.26 µM) |
| CC[C@H]1OC(=O)[C@H](C)C(=O)[C@H](C)[C@@H](O[C@@H]2O[C@H](C)[C@@H](OC(=O)NCCCl)[C@H](N(C)C)[C@H]2O)[C@@](C)(OC)C[C@@H](C)/C(=N\OC(=O)NCCCl)[C@H](C)[C@H]2OC(=O)O[C@@]21C | > 32 | > 32 | > 32 | > 32 | > 32 | > 32 | > 32 | > 32 |
